Data reported in ChEMBL document CHEMBL4350999, “Enhanced tumor retention of NTSR1-targeted agents by employing a hydrophilic cysteine cathepsin inhibitor” (Eur J Med Chem, 2019).

Key:
[1] = molecular target: Procathepsin L (Homo sapiens, UniProt P07711); experiment: Inhibition of human liver cathepsin L assessed as pseudo Michaelis-Menten constant at 10 nM using varying levels of Z-Phe-Arg-AMC as substrate measured every 5 mins for 1 hr by fluorescence assay
[2] = Drug uptake in small intestine of SCID mouse xenografted with human HT-29 cells pretreated for 1 hr with colchicine at 1 mg/kg, ip followed by 177Lu labelled compound at 0.37 MBq/mouse, iv measured at 24 hrs by gamma counter analysis; format: ADME, organism-based; details: in vivo
Procedure, shortened: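 HT-29 flank xenografts in female SCID mice (5 × 10^6 cells in Matrigel, about 80 mm3). Colchicine 1 mg/kg was given i.p. before a tail-vein injection of 10 μCi (0.37 MBq) of purified 177Lu-conjugate. Tissues were taken at 24 h, weighed and gamma-counted as %ID/g; mean ± SD, n = 5.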

[3] = Drug excretion in SCID mouse xenografted with human HT-29 cells using 177Lu labelled compound at 0.37 MBq/mouse, iv co-treated with D-lysine at 40 mg/kg measured at 24 hrs by gamma counter analysis; format: ADME, organism-based; details: in vivo
Procedure, shortened: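 Female SCID mice bearing s.c. flank HT-29 xenografts (5 × 10^6 cells in Matrigel, ~80 mm3). Given 10 μCi (0.37 MBq) 177Lu conjugate i.v. by tail vein; groups sacrificed at 4, 24, 72 h. Tissues weighed and gamma-counted as %ID/g, excretion as %ID; n = 5, mean ± SD. Blocking arms: colchicine 1 mg/kg i.p. beforehand, or D-lysine 40 mg/kg co-injected.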

[4] = Drug uptake in spleen of SCID mouse xenografted with human HT-29 cells using 177Lu labelled compound at 0.37 MBq/mouse, iv co-treated with D-lysine at 40 mg/kg measured at 24 hrs by gamma counter analysis; format: ADME, organism-based; details: in vivo
Procedure, shortened: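 HT-29 s.c. xenografts in female SCID mice. 177Lu conjugate given i.v. by tail vein at 10 μCi (0.37 MBq)/mouse, co-injected with D-lysine 40 mg/kg. Tissues were taken at 24 h, weighed and gamma counted. Uptake expressed as %ID/g (n = 5, mean ± SD); tumor-to-tissue ratios derived from these values.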

Procathepsin L, sequence (P07711 114-333 limits assumed): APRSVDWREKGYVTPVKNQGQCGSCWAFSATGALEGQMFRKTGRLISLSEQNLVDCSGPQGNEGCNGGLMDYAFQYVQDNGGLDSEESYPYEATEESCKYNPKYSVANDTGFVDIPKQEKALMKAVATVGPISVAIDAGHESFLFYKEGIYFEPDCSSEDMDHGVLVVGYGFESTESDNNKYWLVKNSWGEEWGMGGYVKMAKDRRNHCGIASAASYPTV

K [1] [µM] | Drug uptake [2] [% ID/g] | Drug excretion [3] [%ID] | Drug uptake [4] [% ID/g] | SMILES
37 |  |  |  | Cc1cc(O)cc(C)c1C[C@H](NC(=O)[C@@H]1CCCN1C(=O)[C@H](CCCNC(=N)N)NC(=O)[C@H](CCCNC(=N)N)N(C)C(=O)[C@@H]1CCCN1C(=O)[C@H](CCCCN)NC(=O)[C@@H](CO)NC(=O)[C@@H](CO)NC(=O)[C@@H](CO)NC(=O)[C@H](Cc1cn(CCNC(=O)[C@H](CCCNC(=N)N)NC(=O)[C@H](CC(C)C)NC(=O)CCC(=O)O)nn1)NC(=O)CN1CCN(CC(=O)O)CCN(CC(=O)O)CCN(CC(=O)O)CC1)C(=O)N[C@H](C(=O)N[C@@H](CC(C)C)C(=O)O)C(C)(C)C
 | 2.2 | 83 | 1.1 | Cc1cc(O)cc(C)c1C[C@H](NC(=O)[C@@H]1CCCN1C(=O)[C@H](CCCNC(=N)N)NC(=O)[C@H](CCCNC(=N)N)N(C)C(=O)[C@@H]1CCCN1C(=O)[C@H](CCCCN)NC(=O)[C@@H](CO)NC(=O)[C@@H](CO)NC(=O)[C@@H](CO)NC(=O)[C@H](Cc1cn(CCNC(=O)[C@H](CCCNC(=N)N)NC(=O)[C@H](CC(C)C)NC(=O)C2OC2C(=O)O)nn1)NC(=O)CN1CCN(CC(=O)O)CCN(CC(=O)O)CCN(CC(=O)O)CC1)C(=O)N[C@H](C(=O)N[C@@H](CC(C)C)C(=O)O)C(C)(C)C (some centres undefined)
